Test results: ChEMBL document CHEMBL1138658, “Novel 2-aminotetralin and 3-aminochroman derivatives as selective serotonin 5-HT7 receptor agonists and antagonists” (J Med Chem, 2004)

Tests used:
[1] = target: 5-hydroxytryptamine receptor 2A (Rattus norvegicus, UniProt P14842); assay: Inhibition of [3H]- Ketanserin binding to rat cortex 5-HT2A receptor
[2] = target: T1, Adrenergic receptor alpha-2 (Rattus norvegicus, UniProt P22086+P19328+P22909); assay: Inhibition of [3H]RX-821002 binding to rat cortex Alpha 2 receptor
T1 sequence (P22086 whole entry): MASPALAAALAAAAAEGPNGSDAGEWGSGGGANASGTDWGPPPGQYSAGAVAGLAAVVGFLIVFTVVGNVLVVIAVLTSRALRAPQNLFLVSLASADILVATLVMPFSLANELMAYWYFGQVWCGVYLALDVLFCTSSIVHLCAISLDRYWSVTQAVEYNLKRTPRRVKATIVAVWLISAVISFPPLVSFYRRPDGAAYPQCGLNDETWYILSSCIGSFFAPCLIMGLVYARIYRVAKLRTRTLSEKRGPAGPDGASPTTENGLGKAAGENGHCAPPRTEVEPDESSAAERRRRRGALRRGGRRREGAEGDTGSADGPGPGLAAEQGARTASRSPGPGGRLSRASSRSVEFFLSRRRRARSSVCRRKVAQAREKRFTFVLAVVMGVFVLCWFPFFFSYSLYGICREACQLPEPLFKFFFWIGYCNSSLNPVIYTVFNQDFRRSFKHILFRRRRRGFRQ
T1 sequence (P19328 whole entry): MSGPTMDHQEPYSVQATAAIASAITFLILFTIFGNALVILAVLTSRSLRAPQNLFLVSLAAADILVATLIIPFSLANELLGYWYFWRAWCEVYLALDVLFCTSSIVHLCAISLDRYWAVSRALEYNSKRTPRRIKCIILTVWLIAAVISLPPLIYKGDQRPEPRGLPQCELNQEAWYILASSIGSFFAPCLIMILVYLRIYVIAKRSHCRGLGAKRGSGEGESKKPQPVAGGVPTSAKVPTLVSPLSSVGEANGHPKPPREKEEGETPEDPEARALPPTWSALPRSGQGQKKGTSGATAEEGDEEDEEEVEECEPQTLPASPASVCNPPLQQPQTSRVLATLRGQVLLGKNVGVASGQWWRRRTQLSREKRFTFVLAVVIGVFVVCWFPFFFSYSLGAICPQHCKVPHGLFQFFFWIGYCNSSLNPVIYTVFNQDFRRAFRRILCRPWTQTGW
T1 sequence (P22909 whole entry): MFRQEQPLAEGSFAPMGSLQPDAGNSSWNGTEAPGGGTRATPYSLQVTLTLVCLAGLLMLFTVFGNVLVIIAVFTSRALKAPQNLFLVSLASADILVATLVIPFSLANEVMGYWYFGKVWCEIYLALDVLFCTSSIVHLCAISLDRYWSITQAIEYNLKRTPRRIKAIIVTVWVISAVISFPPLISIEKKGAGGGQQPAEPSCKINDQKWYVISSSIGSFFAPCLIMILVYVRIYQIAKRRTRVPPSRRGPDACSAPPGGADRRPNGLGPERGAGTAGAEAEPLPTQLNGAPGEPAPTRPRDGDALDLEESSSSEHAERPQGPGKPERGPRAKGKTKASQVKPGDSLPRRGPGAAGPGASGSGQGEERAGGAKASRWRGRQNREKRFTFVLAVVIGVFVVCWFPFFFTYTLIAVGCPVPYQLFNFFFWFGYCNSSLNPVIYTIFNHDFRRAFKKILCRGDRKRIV

D(1A) dopamine receptor = D(1A) dopamine receptor (Rattus norvegicus, UniProt P18901); assay: Inhibition of [3H]SCH-23390 binding to rat striatum Dopamine receptor 1; assay type: tissue-based
Adrenergic receptor beta = Adrenergic receptor beta (Rattus norvegicus, UniProt P18090+P10608+P26255); assay: Inhibition of [3H]DHA binding to rat cortex Beta receptor
[3] = target: T2, 5-hydroxytryptamine receptor 1A (Rattus norvegicus, UniProt P19327); assay: Inhibition of [3H]8-OH-DPAT binding to rat 5-hydroxytryptamine 1A receptor
T2 sequence (P19327 whole entry): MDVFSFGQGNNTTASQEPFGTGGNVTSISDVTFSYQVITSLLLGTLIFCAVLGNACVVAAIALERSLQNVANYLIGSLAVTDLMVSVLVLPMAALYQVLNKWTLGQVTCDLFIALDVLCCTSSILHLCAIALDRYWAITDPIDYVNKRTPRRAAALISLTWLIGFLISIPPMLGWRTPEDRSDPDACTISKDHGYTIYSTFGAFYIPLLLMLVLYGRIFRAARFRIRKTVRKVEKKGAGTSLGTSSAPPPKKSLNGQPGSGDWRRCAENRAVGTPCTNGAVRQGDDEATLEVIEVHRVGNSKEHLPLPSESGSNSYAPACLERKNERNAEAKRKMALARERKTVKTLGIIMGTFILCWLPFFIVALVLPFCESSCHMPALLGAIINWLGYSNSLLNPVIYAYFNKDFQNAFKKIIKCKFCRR
Method in brief: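 Radioligand [3H]-8-OH-DPAT; receptor source either CHO cells expressing human 5-HT1A or rat hippocampal cells.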

[4] = target: T3, 5-hydroxytryptamine receptor 1A (Homo sapiens, UniProt P08908); assay: Inhibition of [3H]8-OH-DPAT binding to human 5-HT1A receptor
T3 sequence (P08908 whole entry): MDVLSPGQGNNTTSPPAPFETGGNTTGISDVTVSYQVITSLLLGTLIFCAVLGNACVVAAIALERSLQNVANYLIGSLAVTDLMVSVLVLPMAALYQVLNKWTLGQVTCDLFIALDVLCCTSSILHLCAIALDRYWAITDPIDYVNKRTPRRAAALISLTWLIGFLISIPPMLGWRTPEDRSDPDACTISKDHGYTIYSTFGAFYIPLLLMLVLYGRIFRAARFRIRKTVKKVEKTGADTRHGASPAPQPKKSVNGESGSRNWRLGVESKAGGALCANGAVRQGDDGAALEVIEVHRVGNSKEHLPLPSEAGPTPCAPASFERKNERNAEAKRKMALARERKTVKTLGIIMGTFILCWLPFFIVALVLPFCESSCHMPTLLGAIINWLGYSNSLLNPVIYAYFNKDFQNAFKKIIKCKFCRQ
Method in brief: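 Human 5-HT1A receptor expressed in CHO cells, labelled with [3H]-8-OH-DPAT.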

5-hydroxytryptamine receptor 2A, sequence (P14842 whole entry): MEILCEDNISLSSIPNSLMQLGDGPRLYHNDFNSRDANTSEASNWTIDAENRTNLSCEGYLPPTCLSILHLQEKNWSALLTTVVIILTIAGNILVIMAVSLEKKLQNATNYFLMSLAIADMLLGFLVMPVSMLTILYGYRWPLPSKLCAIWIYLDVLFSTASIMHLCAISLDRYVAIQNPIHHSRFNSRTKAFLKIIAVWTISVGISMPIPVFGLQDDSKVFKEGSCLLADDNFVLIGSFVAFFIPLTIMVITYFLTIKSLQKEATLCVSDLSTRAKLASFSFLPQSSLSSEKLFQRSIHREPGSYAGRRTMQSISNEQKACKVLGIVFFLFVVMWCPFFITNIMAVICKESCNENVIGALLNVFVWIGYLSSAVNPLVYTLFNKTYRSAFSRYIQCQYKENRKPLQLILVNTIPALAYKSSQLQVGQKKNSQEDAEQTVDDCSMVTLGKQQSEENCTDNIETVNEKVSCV
D(1A) dopamine receptor, sequence (P18901 whole entry): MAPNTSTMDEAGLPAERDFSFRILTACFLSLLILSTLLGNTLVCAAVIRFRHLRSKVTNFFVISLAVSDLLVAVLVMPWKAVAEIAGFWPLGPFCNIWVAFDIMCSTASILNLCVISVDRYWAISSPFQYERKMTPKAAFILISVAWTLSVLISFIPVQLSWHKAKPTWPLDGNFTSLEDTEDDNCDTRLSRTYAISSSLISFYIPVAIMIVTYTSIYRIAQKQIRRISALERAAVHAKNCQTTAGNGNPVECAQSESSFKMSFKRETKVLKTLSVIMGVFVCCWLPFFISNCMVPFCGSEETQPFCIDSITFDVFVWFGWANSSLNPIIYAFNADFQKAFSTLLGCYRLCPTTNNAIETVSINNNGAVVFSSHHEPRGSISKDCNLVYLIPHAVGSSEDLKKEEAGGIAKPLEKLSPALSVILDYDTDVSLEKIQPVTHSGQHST

SMILES | Ki [1] [nM] | Ki [2] [nM] | Ki (D(1A) dopamine receptor) [nM] | Ki (Adrenergic receptor beta) [nM] | Ki [3] [nM] | Ki [4] [nM]
COc1cccc(OC)c1-c1cccc2c1CC[C@H](N(C)C)C2 | 1340 | 188 | > 1000 | > 1000 | 1420 | 1420
CCCN(CCC)[C@H]1CCc2c(cccc2-c2c(OC)cccc2OC)C1 | 1450 | 2090 | > 1000 | > 1000 | 347 | 347
